Structures can show the parent of a compound that is named as a salt. Calls of active or inactive are those of the source. No cut-off for these calls is given here.
Legend:
[1] = Cytotoxicity against human THP1 cells assessed as reduction in cell viability after 72 hrs by MTT assay; type: cell-based; conditions: THP-1 cells, read-out: TC50
Outline: (§1)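 Human THP-1 cells were exposed to 0.1–100 µM for 72 h, and viability was read by MTT. TC50 is the concentration that cuts viability by 50%; percent viable cells at 100 µM is also reported. Mean ± SEM of ≥3 experiments.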

[2] = biological target: NACHT, LRR and PYD domains-containing protein 3 (Mus musculus) (UniProt Q8R4B8); assay: Inhibition of NLRP3 inflammasome in LPS-primed C57BL/6 mouse bone marrow derived macrophages assessed as reduction in ATP-induced IL-1beta production at 10 to 100 uM preincubated for 1 hr followed by stimulation with ATP measured after 30 mins by ELISA
Sequence of NACHT, LRR and PYD domains-containing protein 3 (Mus musculus) (Q8R4B8 whole entry, the tested form may be a part): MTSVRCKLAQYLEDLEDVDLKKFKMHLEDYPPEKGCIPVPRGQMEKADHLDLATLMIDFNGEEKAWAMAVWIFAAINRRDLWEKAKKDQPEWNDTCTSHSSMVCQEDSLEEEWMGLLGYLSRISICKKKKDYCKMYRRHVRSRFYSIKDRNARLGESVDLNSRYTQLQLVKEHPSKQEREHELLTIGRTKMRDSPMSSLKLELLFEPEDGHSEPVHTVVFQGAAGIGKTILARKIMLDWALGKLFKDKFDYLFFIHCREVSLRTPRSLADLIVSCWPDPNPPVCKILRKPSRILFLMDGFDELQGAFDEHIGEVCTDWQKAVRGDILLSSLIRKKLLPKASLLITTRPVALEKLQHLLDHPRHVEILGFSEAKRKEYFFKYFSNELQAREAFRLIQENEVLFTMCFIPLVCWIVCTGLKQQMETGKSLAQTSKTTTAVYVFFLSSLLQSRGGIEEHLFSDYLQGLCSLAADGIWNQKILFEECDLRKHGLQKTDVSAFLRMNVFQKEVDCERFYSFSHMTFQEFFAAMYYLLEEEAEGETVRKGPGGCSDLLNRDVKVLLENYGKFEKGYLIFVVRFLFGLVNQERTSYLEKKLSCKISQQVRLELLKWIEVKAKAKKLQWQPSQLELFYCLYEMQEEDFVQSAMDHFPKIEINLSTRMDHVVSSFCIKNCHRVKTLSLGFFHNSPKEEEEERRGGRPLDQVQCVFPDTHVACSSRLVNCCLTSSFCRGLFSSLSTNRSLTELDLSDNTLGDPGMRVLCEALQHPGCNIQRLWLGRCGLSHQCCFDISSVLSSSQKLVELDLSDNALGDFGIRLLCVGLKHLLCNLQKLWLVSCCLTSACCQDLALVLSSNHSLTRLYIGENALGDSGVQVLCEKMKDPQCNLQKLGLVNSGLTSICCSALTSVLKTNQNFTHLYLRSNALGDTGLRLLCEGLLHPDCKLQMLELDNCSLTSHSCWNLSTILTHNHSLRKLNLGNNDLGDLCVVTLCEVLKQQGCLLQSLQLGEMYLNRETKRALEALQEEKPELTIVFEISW
Outline: (§2)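 C57BL/6 bone marrow macrophages, differentiated with 20% L-cell medium, were primed with LPS (1 µg/mL, 3 h). They were then exposed to compound or vehicle for 1 h and stimulated with ATP (5 mM, 30 min). IL-1β released into the medium was measured by ELISA.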

[3] = biological target: NACHT, LRR and PYD domains-containing protein 3 (Mus musculus) (UniProt Q8R4B8); assay: Inhibition of NLRP3 inflammasome in LPS-primed C57BL/6 mouse bone marrow derived macrophages assessed as reduction in nigericin-induced IL-1beta production at 10 to 100 uM preincubated for 1 hr followed by stimulation with nigericin measured after 30 mins by ELISA
Outline: (§3)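 Bone marrow macrophages from C57BL/6 mice, differentiated with 20% L-cell medium, primed with LPS (1 µg/mL, 3 h). Test agent or vehicle was added for 1 h, then ATP (5 mM, 30 min) or nigericin (10 µM, 30 min). IL-1β in the medium was measured by ELISA. LDH in the medium was measured colorimetrically as % of total cellular LDH.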

[4] = biological target: NACHT, LRR and PYD domains-containing protein 3 (Mus musculus) (UniProt Q8R4B8); assay: Inhibition of NLRP3 inflammasome in LPS-primed C57BL/6 mouse bone marrow derived macrophages assessed as reduction in ATP-induced pyroptosis at 10 to 100 uM preincubated for 1 hr followed by stimulation with ATP measured after 30 mins by LDH release assay; outline: as §3
[5] = biological target: NACHT, LRR and PYD domains-containing protein 3 (Mus musculus) (UniProt Q8R4B8); assay: Inhibition of NLRP3 inflammasome in LPS-primed C57BL/6 mouse bone marrow derived macrophages assessed as reduction in nigericin-induced pyroptosis at 10 to 100 uM preincubated for 1 hr followed by stimulation with ATP measured after 30 mins by LDH release assay; outline: as §3
[6] = Cysteamine reactivity of the compound in PBS assessed as second order rate constant for free cysteamine release at 250 uM and pH 7.4 after 90 mins by DTNB reagent based RP-UHPLC analysis
Outline: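 Compound (250 µM) was mixed with equimolar cysteamine in pH 7.4 PBS containing 12.5% CH3CN at 37 °C. Free cysteamine was tracked with DTNB at several time points over 90 min. Second-order k2 came from 1/[CAM] = 1/[CAM]0 + kt, using 3–10 points per plot; mean ± SEM of ≥3 experiments.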

[7] = Cytotoxicity against human THP1 cells assessed as cell viability at 100 uM after 72 hrs by MTT assay; type: cell-based; conditions: THP-1 cells, read-out: Activity; outline: as §1
[8] = biological target: NACHT, LRR and PYD domains-containing protein 3 (Homo sapiens) (UniProt Q96P20); assay: Inhibition of recombinant human NLRP3 ATPase assessed as hydrolysis of ATP at 100 uM preincubated for 15 mins followed by addition of ATP measured after 40 mins by ADP-Glo assay
Sequence of NACHT, LRR and PYD domains-containing protein 3 (Homo sapiens) (Q96P20 whole entry, the tested form may be a part): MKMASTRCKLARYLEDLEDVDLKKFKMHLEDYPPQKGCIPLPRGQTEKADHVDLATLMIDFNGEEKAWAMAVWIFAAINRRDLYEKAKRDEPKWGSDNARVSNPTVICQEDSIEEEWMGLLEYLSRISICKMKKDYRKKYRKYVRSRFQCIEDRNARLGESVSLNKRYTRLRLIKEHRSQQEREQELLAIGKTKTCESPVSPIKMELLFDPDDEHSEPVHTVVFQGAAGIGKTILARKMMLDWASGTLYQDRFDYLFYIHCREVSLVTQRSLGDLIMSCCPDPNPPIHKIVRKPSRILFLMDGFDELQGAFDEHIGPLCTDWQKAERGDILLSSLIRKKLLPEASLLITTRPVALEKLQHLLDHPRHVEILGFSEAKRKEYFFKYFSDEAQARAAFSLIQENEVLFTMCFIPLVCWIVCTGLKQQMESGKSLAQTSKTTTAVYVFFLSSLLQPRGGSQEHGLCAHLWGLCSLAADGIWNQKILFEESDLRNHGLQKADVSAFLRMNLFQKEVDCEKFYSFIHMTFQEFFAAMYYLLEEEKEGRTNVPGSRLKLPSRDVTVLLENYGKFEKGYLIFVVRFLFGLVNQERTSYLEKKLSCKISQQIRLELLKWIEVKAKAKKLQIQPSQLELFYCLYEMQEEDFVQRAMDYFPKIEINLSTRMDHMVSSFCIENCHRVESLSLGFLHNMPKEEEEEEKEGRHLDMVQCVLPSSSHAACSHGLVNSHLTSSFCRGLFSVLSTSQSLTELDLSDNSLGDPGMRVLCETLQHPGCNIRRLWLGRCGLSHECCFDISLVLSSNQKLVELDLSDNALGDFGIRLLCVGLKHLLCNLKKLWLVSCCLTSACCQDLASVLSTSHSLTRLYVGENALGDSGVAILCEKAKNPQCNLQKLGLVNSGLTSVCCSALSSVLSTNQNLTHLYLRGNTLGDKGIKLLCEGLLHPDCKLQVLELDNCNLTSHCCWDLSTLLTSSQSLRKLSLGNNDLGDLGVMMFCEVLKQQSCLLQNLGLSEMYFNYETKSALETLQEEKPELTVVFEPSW
Outline: (§4)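 Human recombinant NLRP3 (0.105 µg) in 20 mM Tris-HCl pH 7.8, 133 mM NaCl, 20 mM MgCl2, 3 mM KCl, 0.56 mM EDTA, 0.5% DMSO. Compound (100 or 50 µM) was preincubated 15 min at 37 °C, then ATP (250 µM) was added for 40 min at 37 °C. ADP was read by ADP-Glo luminescence. Result is % inhibition vs vehicle; mean ± SEM, ≥3 experiments.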

[9] = biological target: NACHT, LRR and PYD domains-containing protein 3 (Homo sapiens) (UniProt Q96P20); assay: Inhibition of recombinant human NLRP3 ATPase assessed as hydrolysis of ATP at 50 uM preincubated for 15 mins followed by addition of ATP measured after 40 mins by ADP-Glo assay; outline: as §4
[10] = biological target: NACHT, LRR and PYD domains-containing protein 3 (Homo sapiens) (UniProt Q96P20); assay: Inhibition of NLRP3 in PMA-differentiated and LPS-primed human THP1 cells assessed as decrease in ATP-induced pyroptosis measured as LDH activity at 10 uM preincubated for 1 hr followed by ATP addition measured after 1 hr by colorimetric assay relative to control
Outline: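 THP-1 cells were PMA-differentiated and LPS-primed, then pretreated with vehicle or compound (10 µM, 1 h). Pyroptosis was triggered with ATP (5 mM). LDH in supernatant was measured colorimetrically 1 h after ATP and expressed as percent decrease versus vehicle, mean ± SEM of ≥3 experiments.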

[11] = Metabolic stability in Sprague-Dawley rat liver microsomes at 100 uM after 2 hrs in presence of NADPH-generating system by UHPLC-MS analysis; type: ADME, microsome; conditions: read-out: Stability
Outline: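 Rat liver microsomes (0.5 mg protein/mL) in 100 mM phosphate buffer pH 7.4 with NADPH-generating system, compound 100 µM final (≤2% DMSO), 37 °C, shaking, up to 120 min. Samples were taken at 0, 15, 30, 60 and 120 min and quenched with acetonitrile on ice. Analysis by UHPLC-MS; runs were also done without NADPH system. ≥3 independent repeats.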

[12] = system: Liver; assay: Drug level in Sprague-Dawley rat liver microsomes treated with INF39 at 100 uM up to 2 hrs by UHPLC-MS analysis; type: ADME, microsome
[13] = biological target: NACHT, LRR and PYD domains-containing protein 3 (Homo sapiens) (UniProt Q96P20); assay: Inhibition of recombinant human NLRP3 ATPase assessed as hydrolysis of ATP preincubated for 15 mins followed by addition of ATP measured after 40 mins by ADP-Glo assay; outline: as §4
[14] = biological target: NACHT, LRR and PYD domains-containing protein 3 (Mus musculus) (UniProt Q8R4B8); assay: Inhibition of NLRP3 inflammasome in LPS-primed C57BL/6 mouse bone marrow derived macrophages assessed as reduction in ATP-induced IL-1beta production at 1 to 100 uM preincubated for 1 hr followed by stimulation with ATP measured after 30 mins by ELISA; outline: as §2
[15] = biological target: NACHT, LRR and PYD domains-containing protein 3 (Mus musculus) (UniProt Q8R4B8); assay: Inhibition of NLRP3 inflammasome in LPS-primed C57BL/6 mouse bone marrow derived macrophages assessed as reduction in nigericin-induced IL-1beta production at 1 to 100 uM preincubated for 1 hr followed by stimulation with nigericin measured after 30 mins by ELISA; outline: as §3
[16] = biological target: NACHT, LRR and PYD domains-containing protein 3 (Mus musculus) (UniProt Q8R4B8); assay: Inhibition of NLRP3 inflammasome in LPS-primed C57BL/6 mouse bone marrow derived macrophages assessed as reduction in ATP-induced pyroptosis at 1 to 100 uM preincubated for 1 hr followed by stimulation with ATP measured after 30 mins by LDH release assay
Outline: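 LPS-primed (1 µg/mL, 3 h) C57BL/6 bone marrow macrophages were treated with compound or vehicle for 1 h, then given ATP (5 mM, 30 min). LDH in the medium was measured and expressed as percent of total cellular LDH.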

[17] = biological target: NACHT, LRR and PYD domains-containing protein 3 (Mus musculus) (UniProt Q8R4B8); assay: Inhibition of NLRP3 inflammasome in LPS-primed C57BL/6 mouse bone marrow derived macrophages assessed as reduction in nigericin-induced pyroptosis at 1 to 100 uM preincubated for 1 hr followed by stimulation with ATP measured after 30 mins by LDH release assay; outline: as §3
[18] = biological target: NACHT, LRR and PYD domains-containing protein 3 (Homo sapiens) (UniProt Q96P20); assay: Irreversible inhibition of His-FLAG- tagged NLRP3-ATPase (unknown origin) at 100 uM preincubated for 55 mins followed by ATP addition measured after 40 mins by ADP-Glo assay
Outline: (§5)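 His-FLAG NLRP3 (105 ng/well) captured on anti-FLAG-coated, BSA-blocked wells for 3 h at 4 °C. Compound (100 µM final, 2% DMSO) preincubated 55 min at 37 °C. Wells were washed three times (or not washed), then ATP (250 µM) was added for 40 min at 37 °C. ADP was read by ADP-Glo. Equal protein loading was checked by anti-His ELISA.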

[19] = biological target: NACHT, LRR and PYD domains-containing protein 3 (Homo sapiens) (UniProt Q96P20); assay: Irreversible inhibition of His-FLAG- tagged NLRP3-ATPase (unknown origin) at 100 uM preincubated for 55 mins followed by compound wash-out and ATP addition measured after 40 mins by ADP-Glo assay; outline: as §5
[20] = biological target: serum albumin (Homo sapiens, UniProt P02768); assay: Binding affinity to human serum albumin after 5 mins by RP-UHPLC analysis; type: ADME; conditions: read-out: PB (converted)
Sequence of serum albumin (P02768 whole entry): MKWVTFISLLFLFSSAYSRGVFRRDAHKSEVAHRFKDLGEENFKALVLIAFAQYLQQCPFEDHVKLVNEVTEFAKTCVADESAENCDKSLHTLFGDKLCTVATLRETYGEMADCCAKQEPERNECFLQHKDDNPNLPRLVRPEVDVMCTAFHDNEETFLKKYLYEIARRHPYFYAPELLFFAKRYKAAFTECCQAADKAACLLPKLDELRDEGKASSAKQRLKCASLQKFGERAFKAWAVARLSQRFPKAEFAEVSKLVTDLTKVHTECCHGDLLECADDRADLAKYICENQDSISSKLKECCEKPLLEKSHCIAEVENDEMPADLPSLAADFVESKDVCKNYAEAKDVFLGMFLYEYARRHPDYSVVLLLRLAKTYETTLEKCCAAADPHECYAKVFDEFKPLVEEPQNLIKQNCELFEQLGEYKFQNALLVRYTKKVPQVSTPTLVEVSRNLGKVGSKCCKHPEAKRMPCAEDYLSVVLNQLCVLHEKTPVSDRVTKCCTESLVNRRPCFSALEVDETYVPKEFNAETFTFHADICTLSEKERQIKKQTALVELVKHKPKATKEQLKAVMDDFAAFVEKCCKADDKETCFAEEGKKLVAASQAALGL

## Cc1ccc(S(=O)(=O)/C=C/C#N)cc1
[1]
  CC50 at 72 h: 1.5 µM
[2]
  inhibition: Active
[3]
  inhibition: Active
[4]
  inhibition: Active
[5]
  inhibition: Active

## C=C(Cc1ccccc1Cl)C(=O)O
[6]
  Drug metabolism: Metabolite not detected
[1]
  CC50 at 72 h: > 100 µM
[7]
  viability at 72 h, 100 µM: 102%
[8]
  inhibition: 44%
[9]
  inhibition: 22%
[10]
  inhibition: 35.8%
[11]
  remaining at 2 h, 100 µM: > 99%
[12]
  Drug metabolism: Metabolite_Detected
[13]
  inhibition: Dose-dependent effect

## C=C(C(=O)OCC)C(O)c1ccc(Cl)cc1Cl (configuration not stated)
[6]
  K: 1.34 M⁻¹ s⁻¹
[1]
  CC50 at 72 h: 68.3 µM
[8]
  inhibition: 35%
[9]
  inhibition: 19%
[10]
  inhibition: 74.4%
[13]
  inhibition: Dose-dependent effect

## C=C(C(=O)OCC)C(OC(C)=O)c1ccccc1Cl (configuration not stated)
[6]
  K: 56.2 M⁻¹ s⁻¹
[1]
  CC50 at 72 h: 33.3 µM

## COC(=O)/C=C/C(=O)OC [DIMETHYL FUMARATE]
[6]
  K: 39 M⁻¹ s⁻¹
[1]
  CC50 at 72 h: 95.5 µM
[8]
  inhibition: inactive
[9]
  inhibition: inactive
[10]
  inhibition: 65.2%
[14]
  inhibition: Active
[15]
  inhibition: Active
[16]
  inhibition: Active
[17]
  inhibition: Active

## C=C(C(=O)OCC)C(OCCC(=O)OCC)c1ccc(Cl)cc1Cl (configuration not stated)
[6]
  K: 0.292 M⁻¹ s⁻¹
[1]
  CC50 at 72 h: > 100 µM
[7]
  viability at 72 h, 100 µM: 87.7%
[9]
  inhibition: 10%

## CC(Cc1ccccc1Cl)C(=O)O (configuration not stated)
[6]
  Drug metabolism: Metabolite not detected
[1]
  CC50 at 72 h: > 100 µM
[7]
  viability at 72 h, 100 µM: 98.7%
[8]
  inhibition: 15%
[9]
  inhibition: inactive
[10]
  inhibition: 5.2%

## O=[N+]([O-])/C=C/c1ccc2c(c1)OCO2
[6]
  K: 2.5 M⁻¹ s⁻¹
[1]
  CC50 at 72 h: 3.2 µM

## C=C(C(=O)OCC)C(OC)c1ccccc1Cl (configuration not stated)
[6]
  K: 1.6 M⁻¹ s⁻¹
[1]
  CC50 at 72 h: > 100 µM
[7]
  viability at 72 h, 100 µM: 78.1%
[8]
  inhibition: 60%
[9]
  inhibition: 24%
[10]
  inhibition: 37.2%
[13]
  inhibition: Dose-dependent effect

## C=C(C(=O)OCC)C(OCCC(=O)OCC)c1ccccc1Cl (configuration not stated)
[6]
  K: 0.734 M⁻¹ s⁻¹
[1]
  CC50 at 72 h: > 100 µM
[7]
  viability at 72 h, 100 µM: 95.7%
[8]
  inhibition: 56%
[9]
  inhibition: 27%
[13]
  inhibition: Dose-dependent effect

## C=C(C(=O)O)C(O)c1ccccc1Cl (configuration not stated)
[6]
  Drug metabolism: Metabolite not detected
[1]
  CC50 at 72 h: > 100 µM
[7]
  viability at 72 h, 100 µM: 80.7%
[8]
  inhibition: 69%
[9]
  inhibition: 21%
[13]
  inhibition: Dose-dependent effect

## CCOC(=O)C1=CCOC1c1ccccc1Cl (configuration not stated)
[6]
  K: 8.18 M⁻¹ s⁻¹
[13]
  inhibition: Dose-dependent effect

## C=C(C(=O)O)C(O)c1ccc(Cl)cc1Cl (configuration not stated)
[6]
  Drug metabolism: Metabolite not detected
[1]
  CC50 at 72 h: > 100 µM
[7]
  viability at 72 h, 100 µM: 88.1%
[8]
  inhibition: 43%
[9]
  inhibition: 11%
[10]
  inhibition: 40.2%
[13]
  inhibition: Dose-dependent effect

## CCOC(=O)C(C)Cc1ccccc1Cl (configuration not stated)
[6]
  Drug metabolism: Metabolite not detected
[1]
  CC50 at 72 h: > 100 µM
[7]
  viability at 72 h, 100 µM: 86.1%
[8]
  inhibition: 12%
[9]
  inhibition: inactive
[10]
  inhibition: 3.8%
[18]
  inhibition: 10%
[19]
  inhibition: inactive
[13]
  inhibition: Dose-dependent effect

## C=C(C(=O)OCC)C(O)c1ccccc1Cl (configuration not stated)
[20]
  fraction unbound at 5 min: 0.35
[6]
  K: 0.824 M⁻¹ s⁻¹
[1]
  CC50 at 72 h: 65 µM
[8]
  inhibition: 72%
[9]
  inhibition: 32%
[10]
  inhibition: 80.9%
[13]
  inhibition: Dose-dependent effect

Reference: ChEMBL document CHEMBL4014309, “Development of an Acrylate Derivative Targeting the NLRP3 Inflammasome for the Treatment of Inflammatory Bowel Disease” (J Med Chem, 2017)
